The text below walks through data of ChEMBL document CHEMBL2311469, “Development of new cathepsin B inhibitors: combining bioisosteric replacements and structure-based design to explore the structure-activity relationships of nitroxoline derivatives” (J Med Chem, 2013).

The source made the active and inactive calls. The calls are words filed in the database; no cut-off is given here.

The test system of data set [1] is MCF-10A. The experiment in a line: Increase in proliferation of human MCF10A neoT cells expressing c-Ha-Ras oncogene at 5 uM measured at 15 mins interval up to 3 days. The format is ADME, cell-based. The method in brief:
(§1)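 MCF-10A neoT cells, 7500 per well, monitored on the xCELLigence impedance system (cell index read every 15 min). After ~10 h, in log growth, 2.5 or 5 μM compound or 0.2% DMSO was added. Run for 72 h, with medium containing inhibitor renewed every 24 h.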

Data set [2] deals with T1, Cathepsin B (Homo sapiens, UniProt P07858). The data set can be described thus: Noncompetitive inhibition of human recombinant cathepsin B exopeptidase activity using Abz-Gly-Ile-Val-Arg-Ala-Lys(Dnp)-OH substrate. The method in brief: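 Human recombinant catB, preactivated 5 min at 37 °C in assay buffer containing 0.1% PEG 8000, 5 mM DTT and 1.5 mM EDTA. […] Exopeptidase: 60 mM acetate pH 5.0, Abz-GIVRAK(Dnp)-OH 1/3/6 μM (Km 6.3 μM). Inhibitor 0–200 μM, 5% DMSO, 37 °C, fluorescence rate; two runs in duplicate.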

The target in data set [3] is T1, Cathepsin B. Conditions: MCF10A neoT, 5 uM.
The test system of data set [4] is MCF-10A. The experiment in a line: Inhibition of human MCF10A neoT cell invasion expressing c-Ha-Ras oncogene at 5 uM after 30 mins relative to DMSO-treated control. The format is functional. The note with it: 72 h, in the assay text read “after 72 hrs” for “after 30 mins”. Summed up:
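xCELLigence CIM-16 invasion assay. Upper chamber coated with 5 mg/mL Matrigel; lower well coated with bovine fibronectin. Compound 5 μM or 0.05% DMSO in both chambers, equilibrated 30 min at 37 °C. Then 3 × 10^4 cells seeded in serum-free medium, cell index read every 15 min for 72 h. Invasion = cell index with compound / DMSO; mean ± SD, n = 4, two experiments.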

The species entered for data set [5] is Homo sapiens. The experiment in a line: Selectivity ratio of Ki for human liver cathepsin H to Ki for human recombinant cathepsin B.
Data set [6] concerns the target T2, Pro-cathepsin H (Homo sapiens, UniProt P09668).
T2 sequence (P09668 whole entry): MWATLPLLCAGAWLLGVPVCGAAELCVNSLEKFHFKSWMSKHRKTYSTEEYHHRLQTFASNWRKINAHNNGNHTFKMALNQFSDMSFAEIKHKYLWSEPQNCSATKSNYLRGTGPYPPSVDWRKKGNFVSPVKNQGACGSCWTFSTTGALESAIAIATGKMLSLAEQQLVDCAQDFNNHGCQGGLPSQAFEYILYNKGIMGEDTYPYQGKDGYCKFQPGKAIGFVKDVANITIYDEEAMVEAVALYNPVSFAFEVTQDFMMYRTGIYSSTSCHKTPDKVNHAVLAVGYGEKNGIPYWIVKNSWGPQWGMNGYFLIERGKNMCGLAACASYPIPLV
The data set can be described thus: Noncompetitive inhibition of human liver cathepsin H endopeptidase activity using R-AMC substrate assessed as inhibition constant for enzyme-substrate-inhibitor complex. The method in brief:
(§2)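 Native catH isolated from human liver was preactivated for 5 min at 37 °C in 100 mM phosphate pH 6.8 with 0.1% PEG 8000, 5 mM DTT and 1.5 mM EDTA. Arg-AMC was used at 20, 80 and 160 μM, with inhibitor at 0–200 μM (seven levels) and 5% DMSO. […] Run twice in duplicate.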

The subject of data set [7] is MCF-10A. The data set can be described thus: Increase in proliferation of human MCF10A neoT cells expressing c-Ha-Ras oncogene at 2.5 uM measured at 15 mins interval up to 3 days. The data set is classed as ADME, cell-based. The method in brief:
as §1

Data set [8] relates to MCF-10A. The data set can be described thus: Cytotoxicity against human MCF10A neoT cells expressing c-Ha-Ras oncogene at 2.5 uM measured at 15 mins interval up to 3 days. The data set is classed as cell-based. The method in brief:
as §1

The target in another data set is Procathepsin L (Homo sapiens, UniProt P07711). The experiment in a line: Competitive inhibition of human recombinant cathepsin L endopeptidase activity using Z-FR-AMC substrate expressed in Escherichia coli assessed as inhibition constant for enzyme-inhibitor complex. Summed up: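 Ki from rates at three substrate levels with inhibitor at 0, 20, 40, 60, 80, 100 and 200 μM. Enzymes were preactivated 5 min at 37 °C. CatL (recombinant, E. coli): 100 mM acetate pH 5.5, Z-Phe-Arg-AMC 0.5/1/4 μM. CatH (native, human liver): 100 mM phosphate pH 6.8, Arg-AMC 20/80/160 μM. Buffers held 0.1% PEG 8000, 5 mM DTT and 1.5 mM EDTA, plus 5% DMSO. Two runs in duplicate.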
Procathepsin L, sequence (P07711 whole entry): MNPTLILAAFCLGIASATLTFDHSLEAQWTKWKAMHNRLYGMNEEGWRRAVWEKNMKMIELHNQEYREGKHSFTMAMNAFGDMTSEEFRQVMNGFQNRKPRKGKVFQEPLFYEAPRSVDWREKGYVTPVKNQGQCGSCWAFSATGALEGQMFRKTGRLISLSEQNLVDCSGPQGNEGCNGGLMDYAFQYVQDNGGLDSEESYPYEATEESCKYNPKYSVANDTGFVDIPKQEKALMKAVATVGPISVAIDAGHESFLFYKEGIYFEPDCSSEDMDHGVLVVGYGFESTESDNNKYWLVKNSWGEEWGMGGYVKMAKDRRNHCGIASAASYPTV

The species named for data set [9] is Homo sapiens. The experiment in a line: Selectivity ratio of Ki for human recombinant cathepsin L to Ki for human recombinant cathepsin B.
Data set [10] concerns the target T2, Pro-cathepsin H. The data set can be described thus: Noncompetitive inhibition of human liver cathepsin H endopeptidase activity using R-AMC substrate assessed as inhibition constant for enzyme-inhibitor complex. The method in brief: as §2
The target in data set [11] is T1, Cathepsin B. Conditions: MCF10A neoT, 5 uM. This is another data set of the same source.
Data set [12] addresses T1, Cathepsin B. The experiment in a line: Uncompetitive inhibition of human recombinant […] assessed as inhibition constant for enzyme-substrate-inhibitor complex.
For data set [13], the system named is MCF-10A. The data set can be described thus: Cytotoxicity against human MCF10A neoT cells expressing c-Ha-Ras oncogene at 5 uM measured at 15 mins interval up to 3 days. The format is cell-based. Summed up:
as §1

The target of data set [14] is T1, Cathepsin B. The data set can be described thus: Inhibition of human recombinant cathepsin B exopeptidase activity using Abz-Gly-Ile-Val-Arg-Ala-Lys(Dnp)-OH substrate at 50 uM. Summed up:
(§3)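 Single-point screen at 50 μM inhibitor with 5% DMSO and 0.01% Triton X-100, at 37 °C. Endopeptidase: catB 5 nM with Z-Arg-Arg-AMC 5 μM, phosphate pH 6.0, ex 380/em 460 nm. Exopeptidase: catB 0.5 nM with Abz-GIVRAK(Dnp)-OH 1 μM, acetate pH 5.0, ex 320/em 420 nm. Relative inhibition = 100(1 − vi/vo). Two runs in duplicate.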

In data set [15] the target is T1, Cathepsin B. The experiment in a line: Inhibition of human recombinant cathepsin B endopeptidase activity using Z-Arg-Arg-AMC substrate at 50 uM. The method in brief:
as §3

Data set [16] addresses T1, Cathepsin B. The experiment in a line: Mixed inhibition of cathepsin B (unknown origin) endopeptidase activity assessed as inhibition constant for enzyme-substrate-inhibitor complex.
Data set [17] addresses T1, Cathepsin B. The data set can be described thus: Noncompetitive inhibition of cathepsin B (unknown origin) exopeptidase activity assessed as inhibition constant for enzyme-inhibitor complex.
Data set [18] deals with T1, Cathepsin B. The data set can be described thus: Mixed inhibition of cathepsin B (unknown origin) endopeptidase activity assessed as inhibition constant for enzyme-inhibitor complex.

The term Ki denotes the dissociation constant of the complex between target and ligand, obtained from inhibition or displacement. The inhibition is the share of the control response that was lost under treatment. `N#CCNCc1cc([N+](=O)[O-])c2cccnc2c1O`: the Activity in the data set on MCF-10A [1] is listed as 117%; in the data set with MCF-10A [7] it was 113%; in the data set on MCF-10A [8], “Non-toxic”; in the data set with MCF-10A [13], “Non-toxic”. The inhibitory constant (Ki) came to 426 µM at Cathepsin B [2]; 129 µM on Pro-cathepsin H [6]; 124 µM at Procathepsin L; 129 µM at Pro-cathepsin H [10]; 5 µM on Cathepsin B [12]. The inhibition result at Cathepsin B [3] and at Cathepsin B [11] was “Active” in each case. In the data set with MCF-10A [4], this compound came in with an inhibition at 5 µM of 80%. The Ratio Ki in the data set listed under Homo sapiens [5] amounted to 24; in the data set listed under Homo sapiens [9], 23.

For the compound `O=[N+]([O-])c1ccc(O)c2ncccc12` [NITROXOLINE], the inhibition worked out at 24.7% on Cathepsin B [14] and 21.9% at Cathepsin B [15]. The Ratio Ki in the data set filed under Homo sapiens [5] worked out at 7.4; in the data set listed under Homo sapiens [9], 4.8. The inhibition constant (Ki) on Cathepsin B [16] worked out at 39.5 µM; on Cathepsin B [17], 272 µM; on Cathepsin B [18], 154 µM.
